The text below walks through data of ChEMBL document CHEMBL4342467, “Discovery of a Novel Dual-Target Inhibitor of ERK1 and ERK5 That Induces Regulated Cell Death to Overcome Compensatory Mechanism in Specific Tumor Types” (J Med Chem, 2020).

Data set [1] can be described thus: Cmax in Sprague-Dawley rat at 1 mg/kg, iv by LC-MS analysis. It is filed as ADME, organism-based. Also noted: dose 1 mg/kg, route intravenous. To be noted: in vivo. The procedure, abridged:
(§1)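 Rats, two groups of 3; single i.v. dose 1 mg/kg or oral dose 10 mg/kg. Plasma concentration-time profiles used to derive T1/2, Tmax, Cmax, AUC0-t, AUC0-∞ and oral bioavailability. Data from triplicate testing, ± standard deviation.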

Data set [2] deals with T1, Mitogen-activated protein kinase; ERK1/ERK2 (Homo sapiens) (UniProt P27361+P28482). The data set is described as follows: Inhibition of ERK1/2 phosphorylation in human MKN74 cells harboring ERK1/2 siRNA at 0.5 uM by immunofluorescence assay. It is filed as cell-based. The method in brief: (§2)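 MKN-74 cells transfected with ERK1/2-specific or negative-control siRNA for the indicated times, then given 0.5 μM. p-ERK1/2 and p-ERK5 puncta detected by immunocytochemistry.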

The nature of data set [3]: Effect on Ras/Raf/MEK/ERK signaling in human MKN74 cells assessed as change in Ras expression at 0.5 uM measured up to 24 hrs by Western blot analysis. Format: cell-based. The method in brief:
(§3)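 MKN-74 cells exposed to 0.5 μM for 0, 6, 12 and 24 h. Ras, Raf, p-MEK1/2, MEK1/2, p-JNK, JNK, p-p38 and p38 immunoblotted, with GAPDH as loading control.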
For orientation: A western blot detects proteins with antibodies after separation by electrophoresis.

Data set [4] has as its system MKN-74. The data set is described as follows: Induction of autophagy in human MKN74 cells assessed as increase in p62 degradation at 0.5 uM measured after 24 hrs in presence of autophagy inhibitor 3-methyladenine by Western blot analysis. Format: functional, cell-based. The method in brief:
(§4)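 MKN-74 cells given 0.5 μM for 24 h with or without 3-MA; LC3 and p62 immunoblotted.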

A short description of data set [5]: Tmax in Sprague-Dawley rat at 10 mg/kg, po by LC-MS analysis. To be noted: in vivo. Format: ADME, organism-based. The method in brief: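 Two groups of rats (3 per group) received a single dose, either 1 mg/kg i.v. or 10 mg/kg p.o. Plasma concentrations were followed to derive Tmax, Cmax, T1/2, AUC and F. Data are from triple testing (± standard deviation).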

The next data set concerns HeLa. Briefly: Antitumor activity against human HeLa cells xenografted in BALB/c mouse assessed as reduction in tumor volume at 50 mg/kg, po administered once daily for 16 days measured every 3 days during compound dosing. Format: functional, organism-based. The procedure, abridged: (§5)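 Female nude mice bearing subcutaneous HL-60, MKN-74 or HeLa xenografts, 8 per group. Dosing was vehicle control or 50 mg/kg p.o. once daily for 16 days. Tumor volume followed over time, mean ± SEM.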
On the technique in general: In xenograft studies the graft and the host belong to different species.

For data set [6], the system named is Mus musculus. Briefly: In vivo inhibition of ERK5 in BALB/c mouse xenografted with human MKN74 cells assessed as reduction in phosphorylated ERK5 expression at 50 mg/kg, po administered once daily for 16 days measured post-last dose by immunohistochemical analysis. It is filed as functional, organism-based. The procedure, abridged: (§6)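 Tumors excised from control and 50 mg/kg p.o.-treated xenograft mice were immunostained for Ki-67, p-ERK1/2 and p-ERK5. Positive-cell percentage quantified and compared with control.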

Data set [7] concerns MKN-74. The data set is described as follows: Antitumor activity against human MKN74 cells xenografted in BALB/c mouse assessed as reduction in tumor weight at 50 mg/kg, po administered once daily for 16 days measured post-last dose. It is filed as functional, organism-based. The procedure, abridged: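 Female nude mice bearing subcutaneous xenografts (8 per group) received vehicle or 50 mg/kg p.o. once daily for 16 days. Excised tumors weighed and compared with control group.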

The nature of data set [8]: Effect on Ras/Raf/MEK/ERK signaling in human MKN74 cells assessed as change in p38 phosphorylation at Thr180/Tyr182 residue at 0.5 uM measured up to 24 hrs by Western blot analysis. It is filed as cell-based. The method in brief: as §3
The target of data set [9] is MAPK3/MAPK7 (Homo sapiens) (UniProt P27361+Q13164). The data set is described as follows: Inhibition of ERK1/5 in human MKN74 cells assessed as reduction in c-MYC phosphorylation at S62 residue at 0.5 uM measured up to 24 hrs by Western blot analysis. It is filed as cell-based.
The subject of data set [10] is Mus musculus. Briefly: In vivo inhibition of ERK1/2 in BALB/c mouse xenografted with human MKN74 cells assessed as reduction in phosphorylated ERK1/2 expression at 50 mg/kg, po administered once daily for 16 days measured post-last dose by immunohistochemical analysis. Format: functional, organism-based. The procedure, abridged: as §6
The subject of data set [11] is MKN-74. The data set is described as follows: Induction of autophagy in human MKN74 cells assessed as increase in LC3-2 expression at 0.5 uM measured up to 24 hrs by Western blot analysis. It is filed as functional, cell-based. The procedure, abridged: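 MKN-74 cells treated with 0.5 μM; LC3 (LC3-II) and p62 levels analyzed by immunoblotting.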
Data set [12] relates to MKN-74. The data set is described as follows: Induction of cytoplasmic vacuolization in human MKN74 cells. Format: functional, cell-based.
For another data set, the system named is HL-60. The data set is described as follows: Antitumor activity against human HL60 cells xenografted in BALB/c mouse assessed as reduction in tumor volume at 50 mg/kg, po administered once daily for 16 days measured every 3 days during compound dosing. It is filed as functional, organism-based. The procedure, abridged:
as §5

Data set [13] in a line: Effect on Ras/Raf/MEK/ERK signaling in human MKN74 cells assessed as change in JNK phosphorylation at Thr183/Tyr185 residue at 0.5 uM measured up to 24 hrs by Western blot analysis. Format: cell-based. The procedure, abridged:
as §3

The target in data set [14] is Mitogen-activated protein kinase 1 (Homo sapiens) (UniProt P28482). The data set is described as follows: Inhibition of wild-type human full length ERK2 (M1 to S360 residues) expressed in bacterial expression system at 1 uM by Kinomescan method relative to control. The procedure, abridged:
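KINOMEscan binding assays over a 100-kinase panel, with test compound at 1 μM. Results are given as % inhibition.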

In data set [15] the test system is MKN-74. Briefly: Induction of autophagy in human MKN74 cells transfected with GFP-mRFP-LC3 assessed as increase in LC3 puncta formation at 0.5 uM measured after 24 hrs by fluorescence microscopic analysis. It is filed as functional, cell-based. The method in brief: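 MKN-74 cells transfected with GFP-mRFP-LC3 plasmid, treated 24 h at 0.5 μM. GFP-LC3 puncta imaged by fluorescence microscopy.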

Data set [16] concerns MKN-74. The data set is described as follows: Induction of autophagy in human MKN74 cells assessed as increase in LC3-2 expression at 0.5 uM measured after 24 hrs in presence of autophagy inhibitor 3-methyladenine by Western blot analysis. Format: functional, cell-based. The method in brief: as §4
Data set [17] concerns the target T1, Mitogen-activated protein kinase; ERK1/ERK2 (Homo sapiens). Briefly: Inhibition of ERK1/2 in human MKN74 cells harboring siRNA assessed as reduction in ERK1/2 phosphorylation at 0.5 uM by immunofluorescence assay. Format: cell-based. The method in brief:
as §2

For data set [18], the system named is Mus musculus. Briefly: In vivo inhibition of ERK5 in BALB/c mouse xenografted with human MKN74 cells assessed as reduction in ERK5 phosphorylation at 50 mg/kg, po administered once daily for 16 days measured post-last dose by Western blot analysis. It is filed as functional, organism-based. The method in brief: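 Two individual tumors excised from xenograft mice were lysed. ERK1/2, p-ERK1/2, ERK5 and p-ERK5 detected by western blot.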

The target in data set [19] is Mitogen-activated protein kinase 3 (Homo sapiens) (UniProt P27361). The data set is described as follows: Inhibition of ERK1 (unknown origin) at 1 uM by Z'-Lyte assay relative to control.
Data set [20] is described as follows: Effect on Ras/Raf/MEK/ERK signaling in human MKN74 cells assessed as change in MEK1/2 expression at 0.5 uM measured up to 24 hrs by Western blot analysis. Format: cell-based. The procedure, abridged:
as §3

Data set [21] is described as follows: Effect on Ras/Raf/MEK/ERK signaling in human MKN74 cells assessed as change in Raf expression at 0.5 uM measured up to 24 hrs by Western blot analysis. Format: cell-based. The method in brief: as §3
The nature of data set [22]: AUC (0 to t) in Sprague-Dawley rat at 1 mg/kg, iv by LC-MS analysis. It is filed as ADME, organism-based. To be noted: in vivo. The method in brief:
as §1

The source made the active and inactive calls. The rule behind the calls is not given here.

T1 sequence (P27361 whole entry, looked up): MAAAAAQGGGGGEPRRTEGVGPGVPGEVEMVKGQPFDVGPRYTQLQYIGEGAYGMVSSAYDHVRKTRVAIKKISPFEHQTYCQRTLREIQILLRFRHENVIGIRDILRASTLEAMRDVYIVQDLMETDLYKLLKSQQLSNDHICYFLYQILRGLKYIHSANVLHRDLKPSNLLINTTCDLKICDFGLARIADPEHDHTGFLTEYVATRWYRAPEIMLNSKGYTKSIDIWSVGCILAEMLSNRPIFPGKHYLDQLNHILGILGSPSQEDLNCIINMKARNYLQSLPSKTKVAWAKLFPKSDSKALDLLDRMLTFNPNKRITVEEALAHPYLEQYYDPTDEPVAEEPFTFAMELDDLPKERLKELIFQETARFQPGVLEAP
T1 sequence (P28482 whole entry, looked up): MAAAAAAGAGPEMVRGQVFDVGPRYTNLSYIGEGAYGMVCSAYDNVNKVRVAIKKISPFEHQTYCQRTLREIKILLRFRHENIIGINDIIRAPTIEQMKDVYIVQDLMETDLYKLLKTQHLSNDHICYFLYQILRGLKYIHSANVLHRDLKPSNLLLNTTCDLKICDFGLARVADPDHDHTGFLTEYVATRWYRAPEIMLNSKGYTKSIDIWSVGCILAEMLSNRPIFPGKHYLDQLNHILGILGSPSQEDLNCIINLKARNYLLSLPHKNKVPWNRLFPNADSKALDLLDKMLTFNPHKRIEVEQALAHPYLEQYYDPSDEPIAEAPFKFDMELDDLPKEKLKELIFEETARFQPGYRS
Mitogen-activated protein kinase 3 (Homo sapiens), sequence (P27361 whole entry): as the sequence (P27361 whole entry, looked up) above
MAPK3/MAPK7 (Homo sapiens), sequence (P27361 whole entry, looked up): as above
MAPK3/MAPK7 (Homo sapiens), sequence (Q13164 whole entry, looked up): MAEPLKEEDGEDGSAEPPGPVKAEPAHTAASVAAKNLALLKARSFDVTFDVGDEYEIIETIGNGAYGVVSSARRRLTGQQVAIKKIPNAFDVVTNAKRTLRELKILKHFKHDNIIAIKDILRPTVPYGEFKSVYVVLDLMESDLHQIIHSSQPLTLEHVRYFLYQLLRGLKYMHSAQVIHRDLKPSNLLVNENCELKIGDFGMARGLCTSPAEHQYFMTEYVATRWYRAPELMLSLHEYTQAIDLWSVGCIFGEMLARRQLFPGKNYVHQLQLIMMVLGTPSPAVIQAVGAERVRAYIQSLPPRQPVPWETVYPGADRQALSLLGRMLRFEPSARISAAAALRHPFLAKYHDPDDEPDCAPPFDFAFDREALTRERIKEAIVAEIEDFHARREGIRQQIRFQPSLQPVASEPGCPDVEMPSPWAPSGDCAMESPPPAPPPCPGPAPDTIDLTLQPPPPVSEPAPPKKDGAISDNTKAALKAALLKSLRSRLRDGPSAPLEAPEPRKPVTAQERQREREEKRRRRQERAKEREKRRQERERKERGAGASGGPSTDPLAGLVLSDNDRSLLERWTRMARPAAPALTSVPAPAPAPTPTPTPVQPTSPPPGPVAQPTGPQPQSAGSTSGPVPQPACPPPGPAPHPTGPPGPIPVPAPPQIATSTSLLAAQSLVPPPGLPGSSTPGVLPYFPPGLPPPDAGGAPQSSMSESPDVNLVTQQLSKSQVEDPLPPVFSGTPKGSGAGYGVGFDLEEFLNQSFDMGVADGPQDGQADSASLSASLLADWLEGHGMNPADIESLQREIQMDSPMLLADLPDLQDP
Mitogen-activated protein kinase 1 (Homo sapiens), sequence (P28482 whole entry, the tested form may be a part): as the sequence (P28482 whole entry, looked up) above

The term Cmax denotes the peak of the concentration-time curve. The inhibition is the relative decrease from the control value, in per cent. In general, Tmax refers to the time from dosing to the highest level. A word on the AUC(0-t): it is exposure summed from dosing to a finite time, without extrapolation to infinity. For `NC(=O)c1c(NC(=O)c2ccccc2Cl)sc2c1CCN(C(=S)Nc1ccccc1Cl)C2`, the Cmax in [1] came out at 1890 ng/mL. Moreover, the inhibition entry (in data set [2]; in the data set with Mus musculus [6]; in [9]; in the data set on Mus musculus [10]; in data set [17]; in the data set with Mus musculus [18]) was “Active” throughout. Further, the outcome (in data set [3]; with MKN-74 [4]; in the data set with HeLa; in [8]; in data set [13]; in the data set with MKN-74 [16]) was inactive. The outcome in data set [20] and in data set [21] was inactive. Also, the time of peak concentration (Tmax) in data set [5] is 45 min. The result in the data set on MKN-74 [7], with MKN-74 [11], with MKN-74 [12], with HL-60 and with MKN-74 [15] was Active. Besides, the inhibition in data set [14] worked out at 91%; in data set [19], 93.5%. Further, the AUC(0-t) in [22] was 1840 ng·h/mL.
